The EC50 is the concentration at which the effect is half-maximal.

Data on 23 molecules can be found in ChEMBL document CHEMBL3632536, “Novel Fluorinated 8-Hydroxyquinoline Based Metal Ionophores for Exploring the Metal Hypothesis of Alzheimer's Disease” (ACS Med Chem Lett, 2015).

A short description of assay [1]: Reversal of Zn-induced human soluble amyloid beta (1 to 42) aggregation after 30 mins by bis-ANS-based fluorometric analysis. In short, it runs like this: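 Soluble Aβ oligomer aggregation monitored fluorometrically with bis-ANS.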
Assay [2] deals with SH-SY5Y. Description: Ionophoric activity in human SH-SY5Y cells assessed as increase in cellular Fe uptake at 20 uM after 6 hrs by ICP-MS analysis relative to vehicle-treated control. Format: functional, cell-based. In short, it runs like this: (§1)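 SH-SY5Y neuronal cells exposed to each compound at 20 μM for 6 h. Cellular Zn, Cu and Fe content then determined by ICP-MS and compared with untreated control level.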

Assay [3] concerns SH-SY5Y. Description: Ionophoric activity in human SH-SY5Y cells assessed as increase in cellular Zn uptake at 20 uM after 6 hrs by ICP-MS analysis relative to vehicle-treated control. It is filed as functional. In short, it runs like this: as §1
Assay [4] concerns SH-SY5Y. Description: Ionophoric activity in human SH-SY5Y cells assessed as increase in cellular Cu uptake at 20 uM after 6 hrs by ICP-MS analysis relative to vehicle-treated control. It is filed as functional. In short, it runs like this:
as §1

SMILES strings stand for the structures. Calls of active or inactive are those of the source. The calls are words filed in the database; no cut-off is given here.

`CN(Cc1cn(CCCF)nn1)Cc1ccc2c(Cl)cc(Cl)c(O)c2n1`: the EC50 in assay [1] was 4.5 µM. Besides, the outcome in the assay with SH-SY5Y [2] was inactive. The “fold change (FC)” value in the assay with SH-SY5Y [3] is reported as over 2.

With `Oc1c(I)cc(F)c2cccnc12`, the entries for the “fold change (FC)” value in the assay with SH-SY5Y [4] and in the assay with SH-SY5Y [3] were 6 and over 2, respectively. For the same molecule, the EC50 in assay [1] was 2.5 µM.

As for `Oc1c(Br)cc(F)c2cccnc12`, the results for the “fold change (FC)” value in the assay with SH-SY5Y [4] and in the assay on SH-SY5Y [3] were 6 and over 2, respectively. Moreover, in assay [1], the 50% effective concentration (EC50) worked out at 3.7 µM.

Consider `COc1cccc2ccc(Cl)nc12`, for which the result in the assay on SH-SY5Y [2] and in the assay with SH-SY5Y [3] was inactive.

As for `Oc1c(F)ccc2cccnc12`, in the assay with SH-SY5Y [4], the result was Active. Also, the outcome with SH-SY5Y [2] and in the assay with SH-SY5Y [3] was inactive.

`Oc1c(I)cc(Cl)c2cccnc12` [CLIOQUINOL]: the outcome in the assay on SH-SY5Y [4] and with SH-SY5Y [3] was Active. Also, in assay [1], the EC50 amounted to 1.8 µM.

Consider `Oc1ccccc1/N=C/c1ccc(F)cc1`, for which the concentration for a half-maximal effect (EC50) in assay [1] was 15.4 µM. Besides, the result in the assay on SH-SY5Y [2] and in the assay on SH-SY5Y [3] was inactive.

Consider `Oc1c(F)cc(Br)c2cccnc12`, for which the EC50 in assay [1] amounted to 3.5 µM.

For `CN(C)Cc1ccc2c(Cl)cc(Cl)c(O)c2n1`, the outcome in the assay on SH-SY5Y [4] and in the assay on SH-SY5Y [3] was Active. The EC50 in assay [1] worked out at 2 µM.

On to `CN(Cc1cn(CCF)nn1)Cc1ccc2c(Cl)cc(Cl)c(O)c2n1`, for which the EC50 in assay [1] was 2.3 µM. Further, in the assay on SH-SY5Y [2], the result was inactive. Further, the “fold change (FC)” value with SH-SY5Y [3] is listed as over 2.

With `Oc1c(Cl)cc(Cl)c2ccc(COCCCCF)nc12`, in the assay with SH-SY5Y [4], the outcome was Active. Moreover, the EC50 in assay [1] came out at 2 µM. The result with SH-SY5Y [2] was inactive.

Take `Oc1cc(F)cc2cccnc12`: the outcome in the assay on SH-SY5Y [4] was Active. Also, the result in the assay on SH-SY5Y [2] and with SH-SY5Y [3] was inactive.

As to `Oc1ccc(F)c2cccnc12`, the outcome in the assay on SH-SY5Y [4] was Active. Moreover, the outcome in the assay on SH-SY5Y [2] and in the assay with SH-SY5Y [3] was inactive.

For `Oc1cccc2nccnc12`, the outcome in the assay on SH-SY5Y [2] and in the assay on SH-SY5Y [3] was inactive.

Regarding `Oc1c(Cl)cc(F)c2cccnc12`, the results for the “fold change (FC)” value with SH-SY5Y [4] and in the assay with SH-SY5Y [3] were 6 and over 2, respectively. For the same molecule, in assay [1], the EC50 turned out to be 5.2 µM.

Turning to `CN(Cc1cn(CCCCF)nn1)Cc1ccc2c(Cl)cc(Cl)c(O)c2n1`, the EC50 in assay [1] turned out to be 2.8 µM. Also, the outcome in the assay with SH-SY5Y [2] was inactive. Also, in the assay with SH-SY5Y [3], the “fold change (FC)” value is given as over 2.

As to `Oc1c(F)cc(I)c2cccnc12`, the EC50 in assay [1] was found to be 2.3 µM.

In the case of `Oc1cccc2cccnc12`, the outcome in the assay on SH-SY5Y [4] was Active. The result in the assay on SH-SY5Y [2] and in the assay with SH-SY5Y [3] was inactive.

For `Oc1c(F)cc(Cl)c2cccnc12`, the EC50 in assay [1] worked out at 4.9 µM.

As for `Oc1cccc2ccc(F)nc12`, the result in the assay with SH-SY5Y [4], in the assay on SH-SY5Y [2] and with SH-SY5Y [3] was inactive. For the same molecule, the EC50 in assay [1] is over 120 µM.

Regarding `Oc1c(Cl)cc(Cl)c2ccc(COCCF)nc12`, the 50% effective concentration (EC50) in assay [1] was 2.4 µM. The outcome in the assay on SH-SY5Y [2] was inactive.

Turning to `Oc1cccc2cc[nH]c12`, the result in the assay on SH-SY5Y [2] and in the assay on SH-SY5Y [3] was inactive.

`Oc1cccc2cc(F)cnc12`: the outcome with SH-SY5Y [4] was Active. Moreover, the outcome in the assay with SH-SY5Y [2] and in the assay on SH-SY5Y [3] was inactive.
